Measurements: article PMC10644204 (Pharmacology Research & Perspectives, 2023)
One block for each molecule: values may come before it.

Legend:
[1] = Plasma pharmacokinetics, part 2 main QTc study; format: in vivo, human; conditions: human, plasma, oral, 400 mg
Procedure, shortened: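 Moderate-fat meal 30 min before each dose. Plasma sampled predose on Days 1, 5, 6 and 7, and on Day 7 at 0.5–24 h postdose. Test compound assayed by validated UHPLC-MS/MS (3.00–1000 ng mL−1).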

healthy participants [2] = experiment: Safety assessments; format: in vivo, human; conditions: part 2, Moxifloxacin 400 mg (N = 40)
Procedure, shortened: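 Part 2 healthy participants confined from Day −2 of period 1 to Day 9 of period 4. […] AEs monitored throughout, recording duration, severity, causality and outcome, alongside safety ECGs, laboratory tests, physical examination and vital signs.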

healthy participants [3] = format: in vivo, human; conditions: moxifloxacin 400 mg single dose
QT interval = conditions: supratherapeutic vs therapeutic doses; cited from earlier work

- Observations of ΔQTcF >30 ms (healthy participants [3]): no participants
Compound: COc1c(N2C[C@@H]3CCCN[C@@H]3C2)c(F)cc2c(=O)c(C(=O)O)cn(C3CC3)c12 [Moxifloxacin, moxifloxacin, reference compound]
- Cmax [1]: 1960 ng/mL
- Tmax [1]: 4 h
- AE: Abdominal pain (healthy participants [2]): 1 (3) n (%)
- AE: Acne (healthy participants [2]): 0 n (%)
- AE: Diarrhea (healthy participants [2]): 0 n (%)
- AE: Gastrointestinal disorders (healthy participants [2]): 2 (5) n (%)
- AE: General disorders and administration site conditions (healthy participants [2]): 1 (3) n (%)
- AE: Immune system disorders (healthy participants [2]): 1 (3) n (%)
- AE: Infections and infestations (healthy participants [2]): 0 n (%)
- AE: Maculopapular rash (healthy participants [2]): 0 n (%)
- AE: Medical device site dermatitis (healthy participants [2]): 0 n (%)
- AE: Nausea (healthy participants [2]): 0 n (%)
- AE: Nervous system disorders (healthy participants [2]): 2 (5) n (%)
- AE: Renal and urinary disorders (healthy participants [2]): 1 (3) n (%)
- AE: Reproductive system and breast disorders (healthy participants [2]): 0 n (%)
- AE: Respiratory, thoracic, and mediastinal disorders (healthy participants [2]): 0 n (%)
- AE: Skin and subcutaneous tissue disorders (healthy participants [2]): 0 n (%)
- AE: Vessel puncture site pain (healthy participants [2]): 1 (3) n (%)
- Any AE (healthy participants [2]): 4 (10) n (%)
- Any drug-related AE (healthy participants [2]): 2 (5) n (%)
- Drug-related AE: Abdominal pain (healthy participants [2]): 1 (3) n (%)
- Drug-related AE: Acne (healthy participants [2]): 0 n (%)
- Drug-related AE: Diarrhea (healthy participants [2]): 0 n (%)
- Drug-related AE: Fatigue (healthy participants [2]): 0 n (%)
- Drug-related AE: Gastrointestinal disorders (healthy participants [2]): 1 (3) n (%)
- Drug-related AE: General disorders and administration site conditions (healthy participants [2]): 0 n (%)
- Drug-related AE: Maculopapular rash (healthy participants [2]): 0 n (%)
- Drug-related AE: Nausea (healthy participants [2]): 0 n (%)
- Drug-related AE: Pruritus (healthy participants [2]): 0 n (%)
- Drug-related AE: Renal and urinary disorders (healthy participants [2]): 1 (3) n (%)
- Drug-related AE: Skin and subcutaneous tissue disorders (healthy participants [2]): 0 n (%)
- Drug-related AE: Urinary hesitation (healthy participants [2]): 1 (3) n (%)
- Any drug-related AE (healthy participants [2]; listed as moxifloxacin): 2 n (%)

Compound: COc1cnc(-n2cnc(C)n2)c2c1c(C(=O)C(=O)N1CCN(C(=O)c3ccccc3)CC1)cn2COP(=O)(O)O [fostemsavir]
- QT prolongation (QT interval): QT prolongation with supratherapeutic doses but not therapeutic doses

Compound: Cc1cc(/C=C/C#N)cc(C)c1Nc1ccnc(Nc2ccc(C#N)cc2)n1 [rilpivirine]
- QT prolongation (QT interval): QT prolongation with supratherapeutic doses but not therapeutic doses
